Results of several laboratories.
Lines come from different studies, so protocols differ.
Target: Muscle, skeletal receptor tyrosine-protein kinase (MUSK, Homo sapiens, UniProt O15146)
Sequence (O15146 1-869, as in one of the studies): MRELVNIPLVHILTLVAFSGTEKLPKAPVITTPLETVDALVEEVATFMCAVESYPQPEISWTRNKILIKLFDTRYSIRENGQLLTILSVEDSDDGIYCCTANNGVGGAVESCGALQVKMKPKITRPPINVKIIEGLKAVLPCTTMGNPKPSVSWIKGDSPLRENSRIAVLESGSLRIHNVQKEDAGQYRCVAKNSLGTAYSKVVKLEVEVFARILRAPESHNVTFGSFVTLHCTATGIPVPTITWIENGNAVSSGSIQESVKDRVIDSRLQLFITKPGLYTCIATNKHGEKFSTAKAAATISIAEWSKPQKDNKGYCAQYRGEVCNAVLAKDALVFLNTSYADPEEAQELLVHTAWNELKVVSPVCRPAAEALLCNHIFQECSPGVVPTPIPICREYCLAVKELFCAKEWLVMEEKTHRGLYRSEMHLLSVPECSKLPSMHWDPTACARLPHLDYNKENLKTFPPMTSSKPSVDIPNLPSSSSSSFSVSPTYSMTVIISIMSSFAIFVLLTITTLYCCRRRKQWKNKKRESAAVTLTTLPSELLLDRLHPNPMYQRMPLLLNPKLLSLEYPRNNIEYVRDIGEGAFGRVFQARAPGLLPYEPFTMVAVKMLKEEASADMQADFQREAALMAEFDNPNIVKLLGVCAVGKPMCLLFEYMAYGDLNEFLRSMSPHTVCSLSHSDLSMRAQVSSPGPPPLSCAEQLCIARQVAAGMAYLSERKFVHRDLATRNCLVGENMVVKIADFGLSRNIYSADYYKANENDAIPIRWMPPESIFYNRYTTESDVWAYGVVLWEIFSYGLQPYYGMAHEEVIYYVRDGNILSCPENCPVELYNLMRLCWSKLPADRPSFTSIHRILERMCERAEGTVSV

COc1ncc2cc3ccccc3nc2c1C#N — remaining binding (cell-free assay, competition with immobilised ligand; 5 µM): 100%
FC(F)(F)c1ccc2c(c1)nc(-c1cccnc1)n2C1CC1 — remaining binding (cell-free assay, competition with immobilised ligand; 1 µM): 100%
C=CC(=O)N1CCC(C(=O)NCC(=O)N2CCN(c3nc(-c4cnc(N)nc4C(F)F)nc(N4CCOCC4)n3)CC2)CC1 — remaining binding (binding, competition with immobilised ligand; 1 µM): 79%
Cc1cnn2ncc(-c3ccnc(N(C)C)n3)c2c1 — remaining binding (binding; 1 µM): 79%
COc1cnc(Nc2cccc(S(N)(=O)=O)c2)nc1N1CCN(c2ccccc2)C(=O)C1 — remaining binding (binding, competition with immobilised ligand; 1 µM): 99%
O=C(c1ccc(Nc2ncc(Cl)c(-c3ccc(Cl)s3)n2)cc1)N1CCC(N2CCCC2)CC1 — remaining binding (binding, competition with immobilised ligand; 1 µM): 57%
O=C(NCC1CCOCC1)c1n[nH]cc1NC(=O)c1c(F)cccc1F — remaining binding (binding, competition with immobilised ligand; 1 µM): 88%
O=C(NCc1ncc(C(F)(F)F)cc1Cl)c1ccc2c(c1)C1(CCS(=O)(=O)CC1)[C@@H](C1CC1)N2S(=O)(=O)c1ccc(F)cc1 — remaining binding (cell-free assay, competition with immobilised ligand; 1 µM): 79%
CN(C)c1ncc(F)c(-c2cnn3ncccc23)n1 — remaining binding (binding; 1 µM): 100%
Cc1c(NC(=O)c2cc(C(N)=O)nc3cc(F)ccc23)c(C(F)(F)F)nn1Cc1ccc(C#N)cc1 — remaining binding (cell-free assay, competition with immobilised ligand; 1 µM): 95%
C[C@H]1CCN(c2nccc(-c3cnn4ncccc34)n2)C1 — remaining binding (binding; 1 µM): 80%
Cc1cnc(Nc2ccc(C(=O)N3CCC(N4CCCC4)CC3)cc2)nc1-c1cc2ccccc2s1 — remaining binding (binding, competition with immobilised ligand; 1 µM): 30%
CCCCN(CCCC)C(=O)CN1C[C@@H](c2cc(OC)c3c(c2)OCO3)[C@H](C(=O)O)[C@H]1CC(C)(C)CCC — remaining binding (cell-free assay, competition with immobilised ligand; 1 µM): 78.7%
O=C(c1ccc(Nc2ncc(Cl)c(-c3cc4ccccc4s3)n2)cc1)N1CCC(N2CCCC2)CC1 — remaining binding (binding, competition with immobilised ligand; 1 µM): 24%
CN(C)c1nccc(-c2cnn3ncccc23)n1 — remaining binding (binding; 1 µM): 92%
O=C1CCc2cc(Nc3cc(OC4CCOCC4)c([N+](=O)[O-])cc3Cl)ccc2N1 — remaining binding (cell-free assay, competition with immobilised ligand; 1 µM): 100%
N[C@@H]1CCN(c2nccc(-c3cnn4ncccc34)n2)C1 — remaining binding (binding; 1 µM): 100%
FC(F)(F)Oc1cccc(-c2cnc3ccc(-c4ccncc4)nn23)c1 — remaining binding (cell-free assay, competition with immobilised ligand; 5 µM): 99%
CN(CCCC(F)(F)F)c1nccc(-c2cnn3ncccc23)n1 — remaining binding (binding; 1 µM): 100%
CCS(=O)(=O)c1cc2cc(C[C@](O)(CC(C)(C)c3ccc(F)cc3C(N)=O)C(F)(F)F)[nH]c2cn1 — remaining binding (cell-free assay, competition with immobilised ligand; 1 µM): 94%
COc1ccnn2ncc(-c3ccnc(N(C)C)n3)c12 — remaining binding (binding; 1 µM): 93%
O=C(NS(=O)(=O)c1ccc(NCC2CCOCC2)c([N+](=O)[O-])c1)c1ccc(N2CCN(Cc3ccc(C(F)(F)F)cc3-c3ccc(Cl)cc3)CC2)cc1Oc1cnc2[nH]ccc2c1 — remaining binding (cell-free assay, competition with immobilised ligand; 1 µM): 98%
